In ChEMBL document CHEMBL4834420, “Projected Dose Optimization of Amino- and Hydroxypyrrolidine Purine PI3Kδ Immunomodulators” (J Med Chem, 2021):

Tests used:
[1] = Protein binding in Wistar Han rat plasma; assay type: ADME, cell-free; conditions: read-out: PPB (converted)
[2] = Protein binding in human plasma; assay type: ADME, cell-free; conditions: read-out: PPB (converted)
[3] = Unbound trough plasma concentration Brown Norway rat at 30 mg/kg, po; assay type: ADME, organism-based; conditions: in vivo
[4] = target: T1, Phosphatidylinositol 4,5-bisphosphate 3-kinase catalytic subunit delta isoform (Mus musculus, UniProt O35904); test: Inhibition of mouse PI3Kdelta
T1 sequence (O35904 whole entry): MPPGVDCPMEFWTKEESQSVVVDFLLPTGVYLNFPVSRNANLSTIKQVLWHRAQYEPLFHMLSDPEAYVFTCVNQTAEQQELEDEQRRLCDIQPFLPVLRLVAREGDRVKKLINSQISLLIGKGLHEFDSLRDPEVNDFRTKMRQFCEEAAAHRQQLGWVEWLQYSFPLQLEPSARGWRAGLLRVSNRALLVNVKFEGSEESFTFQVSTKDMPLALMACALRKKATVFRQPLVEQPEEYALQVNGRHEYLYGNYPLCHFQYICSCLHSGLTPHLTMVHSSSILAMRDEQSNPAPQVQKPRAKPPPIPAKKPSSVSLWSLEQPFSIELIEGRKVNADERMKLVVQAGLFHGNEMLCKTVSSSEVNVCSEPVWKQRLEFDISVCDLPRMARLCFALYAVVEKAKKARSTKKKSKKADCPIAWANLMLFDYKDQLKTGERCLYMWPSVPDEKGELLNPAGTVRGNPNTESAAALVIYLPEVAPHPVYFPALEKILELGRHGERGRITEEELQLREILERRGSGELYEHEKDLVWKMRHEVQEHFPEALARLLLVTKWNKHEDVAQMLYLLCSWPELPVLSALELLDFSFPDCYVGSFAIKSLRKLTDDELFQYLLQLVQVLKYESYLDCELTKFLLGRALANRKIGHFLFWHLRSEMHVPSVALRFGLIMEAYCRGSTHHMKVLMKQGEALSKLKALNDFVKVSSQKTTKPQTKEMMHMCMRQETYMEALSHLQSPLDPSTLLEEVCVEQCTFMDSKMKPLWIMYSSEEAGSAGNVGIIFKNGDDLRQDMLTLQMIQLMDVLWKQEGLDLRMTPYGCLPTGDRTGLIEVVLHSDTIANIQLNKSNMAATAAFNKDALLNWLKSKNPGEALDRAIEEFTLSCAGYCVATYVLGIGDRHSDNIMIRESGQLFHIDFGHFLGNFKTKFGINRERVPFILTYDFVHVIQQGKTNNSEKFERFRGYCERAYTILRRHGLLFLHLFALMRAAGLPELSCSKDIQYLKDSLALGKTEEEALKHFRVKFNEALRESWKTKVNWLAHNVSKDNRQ

[5] = Half-life in Beagle dog; assay type: ADME, Canis lupus familiaris; conditions: in vivo
[6] = Unbound volume of distribution in C57BL/6 mouse; assay type: ADME; conditions: in vivo
[7] = target: ATP-dependent translocase ABCB1 (Homo sapiens, UniProt P08183); test: Inhibition of PGP (unknown origin)
Chain of ATP-dependent translocase ABCB1 (P08183 whole entry): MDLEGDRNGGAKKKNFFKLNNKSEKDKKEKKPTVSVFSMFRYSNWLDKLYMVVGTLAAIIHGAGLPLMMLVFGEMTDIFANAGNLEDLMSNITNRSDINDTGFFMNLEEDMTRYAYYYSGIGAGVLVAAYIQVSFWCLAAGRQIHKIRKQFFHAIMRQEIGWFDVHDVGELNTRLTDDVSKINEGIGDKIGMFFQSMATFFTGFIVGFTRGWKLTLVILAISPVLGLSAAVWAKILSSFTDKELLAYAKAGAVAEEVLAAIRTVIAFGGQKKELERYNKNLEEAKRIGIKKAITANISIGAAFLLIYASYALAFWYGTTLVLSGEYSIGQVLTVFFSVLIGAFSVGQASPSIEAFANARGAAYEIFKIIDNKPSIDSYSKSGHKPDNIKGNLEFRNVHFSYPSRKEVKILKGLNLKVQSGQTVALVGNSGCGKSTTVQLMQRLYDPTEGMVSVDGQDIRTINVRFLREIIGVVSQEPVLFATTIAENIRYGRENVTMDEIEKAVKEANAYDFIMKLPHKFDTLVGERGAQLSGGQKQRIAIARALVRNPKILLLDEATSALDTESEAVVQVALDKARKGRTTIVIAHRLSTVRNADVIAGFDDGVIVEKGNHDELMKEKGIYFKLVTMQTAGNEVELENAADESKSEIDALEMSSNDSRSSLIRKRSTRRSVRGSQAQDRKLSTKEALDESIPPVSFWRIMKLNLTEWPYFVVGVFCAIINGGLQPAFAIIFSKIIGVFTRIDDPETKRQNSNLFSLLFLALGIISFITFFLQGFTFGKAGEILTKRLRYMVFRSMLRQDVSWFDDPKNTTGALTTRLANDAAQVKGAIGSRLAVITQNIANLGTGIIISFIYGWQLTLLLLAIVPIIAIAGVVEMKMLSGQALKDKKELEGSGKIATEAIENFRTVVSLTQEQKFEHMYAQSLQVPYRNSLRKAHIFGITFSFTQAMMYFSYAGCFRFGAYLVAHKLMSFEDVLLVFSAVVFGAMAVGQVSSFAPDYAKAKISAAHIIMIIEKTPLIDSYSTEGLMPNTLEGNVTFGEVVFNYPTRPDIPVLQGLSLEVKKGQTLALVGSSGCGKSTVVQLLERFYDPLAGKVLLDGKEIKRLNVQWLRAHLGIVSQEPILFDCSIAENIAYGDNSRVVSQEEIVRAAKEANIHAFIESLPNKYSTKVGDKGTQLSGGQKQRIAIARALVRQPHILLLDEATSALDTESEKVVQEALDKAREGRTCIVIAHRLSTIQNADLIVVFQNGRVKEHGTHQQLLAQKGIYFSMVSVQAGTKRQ

[8] = Trough plasma concentration C57BL/6 mouse at 100 mg/kg; assay type: ADME, organism-based; conditions: in vivo, read-out: Cmin
Procedure, shortened: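 C57BL/6-Foxp3-GFP reporter mice were dosed at 30 and 100 mg/kg/day for up to 7 days, with exposure determined at 100 mg/kg. The unbound Cmax and trough values were derived from total plasma levels. Treg readout was bioluminescence imaging 10 min after 3 mg luciferin ip, reported as radiance in photons/s/cm²/steradian.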

[9] = AUC in C57BL/6 mouse at 100 mg/kg; assay type: ADME, organism-based; design: dose 100 mg/kg; conditions: in vivo
[10] = Plasma clearance in Wistar Han rat at 0.5 mg/kg, iv or 1 mg/kg, po; assay type: ADME, organism-based
[11] = target: T2, Phosphatidylinositol 4,5-bisphosphate 3-kinase catalytic subunit delta isoform (Homo sapiens, UniProt O00329); test: Inhibition of PI3Kdelta in human Ramos cells assessed as reduction in anti-IgM-antibody-induced phosphorylation of AKT at Ser473 residue preincubated for 20 mins followed by anti-IgM antibody stimulation and measured after 30 mins by alphascreen assay; assay type: cell-based
T2 sequence (O00329 whole entry): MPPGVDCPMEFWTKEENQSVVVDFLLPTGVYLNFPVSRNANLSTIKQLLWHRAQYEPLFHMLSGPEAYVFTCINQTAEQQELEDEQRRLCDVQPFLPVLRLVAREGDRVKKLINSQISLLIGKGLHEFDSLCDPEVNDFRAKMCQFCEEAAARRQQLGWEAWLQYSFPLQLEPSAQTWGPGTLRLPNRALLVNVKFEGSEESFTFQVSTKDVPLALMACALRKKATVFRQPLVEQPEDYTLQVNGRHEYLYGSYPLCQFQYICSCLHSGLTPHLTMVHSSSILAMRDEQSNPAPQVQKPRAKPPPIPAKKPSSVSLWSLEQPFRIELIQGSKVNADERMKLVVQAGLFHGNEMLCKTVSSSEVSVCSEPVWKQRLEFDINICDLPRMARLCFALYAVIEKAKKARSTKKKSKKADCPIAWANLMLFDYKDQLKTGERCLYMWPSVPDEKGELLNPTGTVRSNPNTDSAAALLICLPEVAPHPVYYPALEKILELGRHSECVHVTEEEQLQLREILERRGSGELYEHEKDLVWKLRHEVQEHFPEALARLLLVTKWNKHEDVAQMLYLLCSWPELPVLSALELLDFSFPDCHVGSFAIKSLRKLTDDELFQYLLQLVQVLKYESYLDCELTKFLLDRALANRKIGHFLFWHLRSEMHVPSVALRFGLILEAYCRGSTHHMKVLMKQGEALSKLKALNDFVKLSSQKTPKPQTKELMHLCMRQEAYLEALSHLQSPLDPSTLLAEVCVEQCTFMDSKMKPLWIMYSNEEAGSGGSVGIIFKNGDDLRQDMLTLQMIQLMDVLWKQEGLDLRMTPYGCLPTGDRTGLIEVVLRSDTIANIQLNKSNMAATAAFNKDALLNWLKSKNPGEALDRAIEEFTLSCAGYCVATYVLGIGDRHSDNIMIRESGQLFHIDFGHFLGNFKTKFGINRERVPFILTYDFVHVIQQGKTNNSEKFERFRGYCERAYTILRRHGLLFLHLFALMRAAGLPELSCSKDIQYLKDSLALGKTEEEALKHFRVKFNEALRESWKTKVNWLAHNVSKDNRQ

Cytochrome P450 3A4 = Cytochrome P450 3A4 (Homo sapiens, UniProt P08684); test: Inhibition of CYP3A4 (unknown origin); assay type: ADME
Chain of Cytochrome P450 3A4 (P08684 whole entry): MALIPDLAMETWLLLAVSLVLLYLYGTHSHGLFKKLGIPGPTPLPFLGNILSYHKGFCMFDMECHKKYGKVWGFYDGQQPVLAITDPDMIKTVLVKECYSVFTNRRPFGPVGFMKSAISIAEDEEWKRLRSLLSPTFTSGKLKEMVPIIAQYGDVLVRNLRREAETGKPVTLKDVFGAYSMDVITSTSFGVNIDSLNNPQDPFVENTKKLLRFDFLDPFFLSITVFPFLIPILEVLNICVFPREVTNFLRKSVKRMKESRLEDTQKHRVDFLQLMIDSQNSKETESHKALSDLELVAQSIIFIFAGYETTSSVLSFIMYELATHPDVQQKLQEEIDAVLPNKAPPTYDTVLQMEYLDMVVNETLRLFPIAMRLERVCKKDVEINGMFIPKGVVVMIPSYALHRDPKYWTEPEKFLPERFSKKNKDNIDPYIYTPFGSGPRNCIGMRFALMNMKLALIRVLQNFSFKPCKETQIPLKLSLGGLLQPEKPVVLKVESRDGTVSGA

P-gp (MDR1) = test: Efflux ratio of apparent permeability from basolateral to apical side over apical to basolateral side in dog MDCK2 cells expressing MDR1 PGP; assay type: ADME, cell-based, Canis lupus familiaris, MDCKII-MDR1; conditions: MDCK-MDR1
Rattus norvegicus = test: Immunomodulatory activity in ovalbumin induced Brown Norway rat allergic rhinitis model assessed as reduction in BAL count at 10 mg/kg, po administered for 2 days and treated with ovalbumin after 1 hr post second dose; assay type: functional; design: scale not given: the % may be the effect or the level left; conditions: time 2 day
Procedure, shortened: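 Brown Norway rats were presensitized with ovalbumin, 0.020 mg ip daily for 14 days. They then received compound orally for 2 days (0.3–30 mg/kg range studied). Ovalbumin challenge came 1 h after the second dose. Eosinophil cell count in bronchoalveolar lavage was assessed 48 h later.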

[12] = Trough plasma concentration Brown Norway rat at 30 mg/kg, po; assay type: ADME, organism-based; conditions: in vivo, read-out: Cmin
[13] = Cmax in C57BL/6 mouse at 100 mg/kg; assay type: ADME, organism-based; design: dose 100 mg/kg; conditions: in vivo

SMILES: CCn1c(-c2cnc(C)nc2)nc2c(N[C@H]3CCN(C(=O)C4CC4)C3)ncnc21
- fraction unbound [1]: 0.18
- fraction unbound [2]: 0.7
- fCmin [3]: 62 nM
- IC50 [4]: 0.0022 µM
- half-life [5]: 4.3 h
- Vdu [6]: 0.4 L/kg
- inhibition (INH) [7]: Not Active
- concentration [8]: 110 nM
- AUC [9]: 133 µM·h
- clearance [10]: 8.1 mL/min/kg
- IC50 [11]: 0.02 µM
- IC50 (Cytochrome P450 3A4): > 50 µM
- efflux ratio (P-gp (MDR1)): 16
- Activity (Rattus norvegicus): 50%
- concentration [12]: 103 nM
- Cmax [13]: 33000 nM
